GSIS activator = GLuc luminescence reporter in INS-1E cells, primary screen for activators of glucose-dependent secretion of insulin | 370,000 tested, 0.61% active | activation, % at 16.6 µM | INS-1E GLuc reporter insulin secretion, 2-3 h | AID 743287;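 active = lowest replicate activation of at least 40%, so every replicate reaches that level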;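 note: 0% = median of neutral control wells and 100% = median of IBMX positive control wells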
miR122 inh = blocks miR-122 activity in Huh7 sensor cells. activation (reporter increase), % at 12.5 µM. AID 602342. 340,000 tested, 0.3% active. Huh7 miR-122 Renilla luciferase sensor, 48 h; neutral wells = 0, positive control = 100;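 active = mean replicate activation score at least 90 and every replicate individually at or above 90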;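 note: higher luciferase means less miR-122 activity so hits act as miR-122 inhibitors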
Ecoli rRNA inh = selective bacterial rRNA inhibition in E. coli; 350,000 tested, 1.6% active; E. coli WT GFP vs humanized-ribosome RFP mutants, fluorescence, 24 h; hits give low values; DMSO median 0, no signal -100; GFP signal change (wild-type ribosome), % (no concentration beside the values); AID 720706;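 active = significant combined selectivity score with lowered wild-type GFP, culture density cut under 30%, mutant RFP and density less affected; inactive = any of these conditions unmet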
HIV Env fusion = inhibitors of HIV Env-mediated cell fusion. HeLa-JRFL Env/CEM21 cell fusion, luciferase. inhibition, % at 12.3 µM. 360,000 tested, 1.1% active. AID 651610;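 active = mean replicate inhibition score of at least 50 and every replicate individually at or above 50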;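 note: 0% = plate neutral controls and 100% = maraviroc near 300 nM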
F508del corr = correctors of CFTR F508del function in bronchial epithelial cells; 350,000 tested, 0.36% active; CFBE cells, YFP halide quenching; stimulated with forskolin plus potentiator P3; % fluorescence drop versus neutral controls; activity (quench increase), % at 7.58 µM;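 active = mean added fluorescence quench of at least 8% versus neutral control, with both replicates also reaching 8%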;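 note: cells transiently co-express mutant CFTR-F508del with the halide-sensitive YFP; corrector assay measuring rescue of mutant channel to the surface after 24 h compound exposure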
Cneo AK release = Cryptococcus neoformans lysis via adenylate kinase release. C. neoformans lysis, adenylate kinase release luminescence, 4 h; normalised: neutral wells 0, clomiphene wells 100. lysis activity, % at 15 µM. 360,000 tested, 0.2% active;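 active = mean lysis activity across replicates of at least 80%, whatever share of replicates individually reach that level; inactive = mean lysis activity below 80%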
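Assay system: Cryptococcus neoformans yeast cells / Dosing: single-point compound dose / Timing: 4 h at 37 °C static, read 1 h later / Measured by: luminescence of released adenylate kinase using an AK detection reagent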
The depositor's hits bear a star; ? = inconclusive; / = no result shown; [ ] = dose if it differs, or a comment. Shown are actives, neighbours in structure and some others; about 3.1% of the full set was active somewhere.

SMILES	GSIS activator	miR122 inh	Ecoli rRNA inh	HIV Env fusion	F508del corr	Cneo AK release
Cc1cccc2[nH]c3c(N4CC=C(c5ccc(F)cc5)CC4)ncnc3c12	41*	-8	-12	13	1	2
C[C@@H]1CCCCO[C@H](CN(C)Cc2ccncc2)[C@@H](C)CN([C@@H](C)CO)C(=O)c2cc(NS(=O)(=O)c3ccc(F)cc3)ccc2O1	-14	18[16.7 µM]	-3	-63[16.7 µM]	4	50
C[C@@H]1CCCCO[C@H](CN(C)C(=O)Nc2ccc(C(F)(F)F)cc2)[C@@H](C)CN([C@@H](C)CO)C(=O)c2cc(NC(=O)Nc3ccccc3)ccc2O1	-2	12[16.7 µM]	4	20[16.7 µM]	-4	2
COc1ccc(C2SCC(=O)N2CC23CC4CC(CC(C4)C2)C3)cc1 (stereo not given)	9	-5	-25*	/	-3	2
NC(=O)CC(NC(=O)c1ccccc1)c1ccc(N2CCC(Cc3ccccc3)CC2)c([N+](=O)[O-])c1 (stereo not given)	-7	-4	8	87*	1	-2
O=C(Nc1ccc2c(c1)OCCO2)C1CCN(S(=O)(=O)c2ccccc2)CC1	-13	177*	-17	11	4	1
O=C(Nc1ccc(Cl)cc1)Nc1cc([N+](=O)[O-])ccc1F	-12	/	/	9	/	/
O=S(=O)(c1ccc(Oc2ccc(S(=O)(=O)N3CCOCC3)cc2)cc1)N1CCOCC1	/	3	/	/	/	-2
COc1ccc(NC(=O)Nc2ccc3c(c2)C(=O)N([C@@H](C)CO)C[C@H](C)[C@H](CN(C)S(=O)(=O)c2ccc(OC)cc2)O3)cc1	1	-20[16.7 µM]	0	83*[16.7 µM]	0	-1
C[C@@H]1CN([C@H](C)CO)C(=O)c2cccc(N(C)C)c2O[C@H]1CN(C)Cc1ccc(C(=O)Nc2ccccc2N)cc1	-7	17[16.7 µM]	-1	6[16.7 µM]	-3	2
O=C(COC(=O)/C=C/c1ccccc1Cl)NC(=O)Cc1ccccc1	10	-8	-10	-7	/	-4
CC(C)(C)c1ccc(C(=O)CCCSC2=C(C#N)C(c3ccco3)C3=C(CCCC3=O)N2)cc1 (stereo not given)	/	29	/	79*	/	-2
COc1cccc(-c2ccc3c(c2)O[C@H](CN(C)Cc2cncnc2)[C@H](C)CN([C@H](C)CO)S3(=O)=O)c1	-6	-11[16.7 µM]	-2	-11[16.7 µM]	-3	2
COC(=O)c1nn(-c2ccc3c(c2)OCO3)cc1O	11	-2	/	-98	/	/
S=C(NCc1cccnc1)Nc1ccc(Oc2ccc(Cl)cc2)cc1	3	7	-26*	15	-3	0
C[C@H]1CC=CC[C@H](c2ccc3c(c2)OCO3)NC(=O)[C@H](C)N(C)C(=O)c2ccccc2O1 (mixture of isomers)	0	/	-2	/	/	/
C=CC[n+]1c(-c2ccccc2)csc1NC(C)(C)C	6	/	5	-136	1	/
CCC(=O)N1[C@H](C#N)[C@@H](c2ccccc2-c2ccccc2)[C@H]1CO	/	/	/	/	-2	/
COc1ccccc1NC(=O)N[C@H]1CC[C@@H](CCn2cc(-c3ccccc3OC)nn2)O[C@@H]1CO	-13	/	2	?	-3	99*
N/C(=N\OC(=O)c1ccccc1Br)c1cccc([N+](=O)[O-])c1	41*	/	6	-186	1	-1
Cc1cccc(-n2ncc3c(NCc4cccnc4)ncnc32)c1	-38	9	-7	-25	-5	-7
CCCc1cc(=O)[nH]c(SCC(=O)Nc2ccc(OC)c(S(=O)(=O)N3CCCCC3)c2)n1	-1	8	-22*	13	0	1
Cc1sc2nc(CSCC(=O)Nc3ccc(C(F)(F)F)cc3)[nH]c(=O)c2c1C	-16	/	-3	78*	4	-1
COc1ccc2c3c([nH]c2c1)[C@H](CO)N(C(=O)CC1CC1)CC31CN(Cc2cccnc2)C1	-5	/	-1	/	6	/
COc1ccc(/C=C2\C(=O)OCc3cc(OC)c(OC)cc32)cc1OC	103*	-3	/	1	/	-3
CN(C)S(=O)(=O)c1ccc2c(c1)nc(CCC(=O)NCC1CCCCC1)n2C	/	164*	/	21	/	1
F[B-](F)(F)COCc1ccccc1Br	56*	-5	6	16	4	5

Screens (PubChem)
